Results as given in ChEMBL document CHEMBL1138406, “Bioactive pregnanes from Nerium oleander” (J Nat Prod, 2007).
Converted amounts (≈) assume the structure as drawn.

Key:
[1] = Cytotoxicity against human WI38 cells; type: cell-based; settings: WI-38
Outline: (§1)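 IC50 in µg/mL, taken as the mean of duplicate determinations.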

[2] = Effect on calcein accumulation in multidrug resistant human 2780 AD cells at 2.5 ug/mL relative to control; type: functional
Outline: (§2)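 Calcein (formed from calcein AM by cellular esterase) accumulated in multidrug-resistant ovarian cancer 2780 AD cells. Read in the presence of 0.25, 2.5 or 25 µg/mL test compound and expressed as % of control. Means of triplicate determinations.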

[3] = system: WI-38 VA13; test: Cytotoxicity against human VA13 cells; type: cell-based; outline: as §1
[4] = Effect on calcein accumulation in multidrug resistant human 2780 AD cells at 0.25 ug/mL relative to control; type: functional; outline: as §2
[5] = Effect on calcein accumulation in multidrug resistant human 2780 AD cells at 25 ug/mL relative to control; type: functional; outline: as §2
[6] = system: HepG2; test: Cytotoxicity against human HepG2 cells; type: cell-based; outline: as §1
[7] = system: A549; test: Cytotoxicity against human A549 cells by MTT assay; type: cell-based
Outline: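 A549 cells exposed to serial dilutions for 24 h. Viability (%) read by MTT and used to derive IC50. Triplicate cultures.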

[8] = system: A549; test: Inhibition of ICAM1 induction in human A549 cells; type: functional, cell-based
Outline: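 A549 cells pretreated 1 h with a range of test concentrations, then stimulated with IL-1α for 6 h. Surface ICAM-1 detected with primary and secondary antibodies plus enzyme substrate, absorbance at 415 nm. Triplicate cultures, IC50 derived.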

[9] = Effect on calcein accumulation in multidrug resistant human 2780 AD cells at 0.25 ug/mL relative to verapamil; type: functional
[10] = Effect on calcein accumulation in multidrug resistant human 2780 AD cells at 2.5 ug/mL relative to verapamil; type: functional
[11] = Effect on calcein accumulation in multidrug resistant human 2780 AD cells at 25 ug/mL relative to verapamil; type: functional

Row | IC50 [8] [µM] | Compound | IC50 [1] [µg/mL] | Activity [2] [%] | IC50 [3] [µg/mL] | Activity [4] [%] | Activity [5] [%] | IC50 [6] [µg/mL] | IC50 [7] [µM] | Activity [9] [%] | IC50 ([7]; read-out: IC50) [µM] | IC50 ([8]; read-out: IC50) [µM] | Activity [10] [%] | Activity [11] [%]
1 |  | C[C@]12C(=O)C[C@H]3[C@@H](C=CC4=CC(=O)CC[C@@]43C)[C@@H]1CC[C@@H]2C(=O)CO | 48.1 (≈ 140 µM) | 105 | 87.7 (≈ 256 µM) | 110 | 140 | 94.9 (≈ 277 µM) |  |  |  |  |  | 
2 | > 100 | CC(=O)[C@]12O[C@H]1C[C@H]1[C@@H]3C=CC4=CC(=O)CC[C@]4(C)[C@H]3C[C@@H](O)[C@@]12C | 51.1 (≈ 149 µM) | 108 | 73.1 (≈ 213 µM) | 103 | 99 | 62.1 (≈ 181 µM) | > 100 |  |  |  |  | 
3 |  | C[C@@H](O)[C@H]1CC[C@H]2[C@@H]3C=CC4=CC(=O)CC[C@]4(C)[C@H]3CC(=O)[C@]12C | 66.4 (≈ 202 µM) | 127 | 57.4 (≈ 175 µM) | 116 | 138 | 49.2 (≈ 150 µM) |  | 120 | > 300 | > 300 | 117 | 93
4 |  | CC(=O)C1=CC[C@H]2[C@@H]3C=CC4=CC(=O)CC[C@]4(C)[C@H]3C[C@@H](O)[C@]12C [NERIDIENONE A] | 4.9 (≈ 15 µM) | 92 | 0.68 (≈ 2.08 µM) | 109 | 107 | 2.5 (≈ 7.66 µM) |  |  | 53.1 | 7 |  | 
5 |  | COc1ccc(CCN(C)CCCC(C#N)(c2ccc(OC)c(OC)c2)C(C)C)cc1OC (stereo not given) [VERAPAMIL] |  | 109 |  | 97 | 148 |  |  |  |  |  |  | 
6 |  | C[C@]12C(=O)C[C@H]3[C@@H](C=CC4=CC(=O)CC[C@@]43C)[C@@H]1CC[C@@H]2[C@H](O)CO [NERIDIENONE B] | 73.5 (≈ 213 µM) | 154 | > 100 | 110 | 148 | > 100 |  | 113 |  |  | 141 | 100
